This note sets out measurements from ChEMBL document CHEMBL5537160, “Design, Synthesis, Pharmacology, and In Silico Studies of (1S,2S,3S)-2-((S)-Amino(carboxy)methyl)-3-(carboxymethyl)cyclopropane-1-carboxylic Acid (LBG30300): A Picomolar Potency Subtype-Selective mGlu2 Receptor Agonist” (J Med Chem, 2024).

Calls of active or inactive are those of the source. No cut-off for these calls is given here.

Data set [1] deals with Metabotropic glutamate receptor 6 (Rattus norvegicus) (UniProt P35349). Kind of data set: Antagonist activity at rat mGlu6 transfected in HEK293 cells co-transfected with chimeric Gqi9 incubated for 30 mins by IP-one HTRF assay. It counts as functional, cell-based. The procedure, abridged: (§1)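 Rat group II/III receptor co-electroporated into HEK293 with chimeric Gqi9 and EAAC1 transporter, serum-free medium ≥2 h pre-assay. At 24 h post-transfection, Krebs wash, then 30 min compound exposure with 50 mM LiCl. IP1 accumulation quantified by HTRF kit, at least duplicate runs, mean of 2–5 experiments.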

Data set [2] concerns the target Metabotropic glutamate receptor 3 (Rattus norvegicus) (UniProt P31422). Kind of data set: Antagonist activity at rat mGlu3 transfected in HEK293 cells co-transfected with chimeric Gqi9 incubated for 30 mins by IP-one HTRF assay. It counts as functional, cell-based.
Data set [3] concerns the target Metabotropic glutamate receptor 1 (Rattus norvegicus) (UniProt P23385). Briefly: Antagonist activity at rat mGlu1 transfected in HEK293 cells by IP-one HTRF assay. The data set is classed as functional, cell-based. The essentials:
(§2)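 HEK293 cells transiently electroporated with rat receptor plasmid plus EAAC1 Glu transporter, plated 150 000 cells/well on polyornithine, serum-free Glutamax DMEM ≥2 h before assay. At 24 h, washed in Krebs buffer and stimulated 30 min with compound in 50 mM LiCl. IP1 read by HTRF, at least duplicates, EC50 from 2–5 experiments.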

Data set [4] deals with Metabotropic glutamate receptor 2 (Rattus norvegicus) (UniProt P31421). Briefly: Antagonist activity at rat mGlu2 transfected in HEK293 cells co-transfected with chimeric Gqi9 incubated for 30 mins by IP-one HTRF assay. The data set is classed as functional, cell-based.
For data set [5], the target named is T1, Metabotropic glutamate receptor 3 (Rattus norvegicus, UniProt P31422). Briefly: Agonist activity at rat mGlu3 transfected in HEK293 cells co-transfected with chimeric Gqi9 incubated for 30 mins by IP-one HTRF assay. It counts as functional, cell-based.
Data set [6] addresses Metabotropic glutamate receptor 7 (Rattus norvegicus) (UniProt P35400). Briefly: Antagonist activity at rat mGlu7 transfected in HEK293 cells co-transfected with chimeric Gqi9 incubated for 30 mins by IP-one HTRF assay. The data set is classed as functional, cell-based. The essentials:
as §1

Data set [7] concerns the target Metabotropic glutamate receptor 2 (Rattus norvegicus, UniProt P31421). Kind of data set: Agonist activity at rat mGlu2 transfected in HEK293 cells co-transfected with chimeric Gqi9 incubated for 30 mins by IP-one HTRF assay. It counts as functional, cell-based. The note with it: read-out: EC50. The procedure, abridged:
as §1

Data set [8] addresses Metabotropic glutamate receptor 5 (Rattus norvegicus) (UniProt P31424). Kind of data set: Antagonist activity at rat mGlu5 transfected in HEK293 cells by IP-one HTRF assay. It counts as functional, cell-based. The procedure, abridged:
as §2

Data set [9] deals with Metabotropic glutamate receptor 4 (Rattus norvegicus) (UniProt P31423). Briefly: Antagonist activity at rat mGlu4 transfected in HEK293 cells co-transfected with chimeric Gqi9 incubated for 30 mins by IP-one HTRF assay. The data set is classed as functional, cell-based. The procedure, abridged:
as §1

Data set [10] addresses Metabotropic glutamate receptor 8 (Rattus norvegicus) (UniProt P70579). Kind of data set: Antagonist activity at rat mGlu8 transfected in HEK293 cells co-transfected with chimeric Gqi9 incubated for 30 mins by IP-one HTRF assay. The data set is classed as functional, cell-based. The procedure, abridged: as §1
Data set [11] has as its target Metabotropic glutamate receptor 8 (Rattus norvegicus, UniProt P70579). Kind of data set: Agonist activity at rat mGlu8 transfected in HEK293 cells co-transfected with chimeric Gqi9 incubated for 30 mins by IP-one HTRF assay. The data set is classed as functional, cell-based. The note with it: read-out: EC50. The essentials: as §1
For data set [12], the target named is Metabotropic glutamate receptor 7 (Rattus norvegicus, UniProt P35400). Briefly: Agonist activity at rat mGlu7 transfected in HEK293 cells co-transfected with chimeric Gqi9 incubated for 30 mins by IP-one HTRF assay. The data set is classed as functional, cell-based. The essentials:
as §1

The target of data set [13] is Metabotropic glutamate receptor 5 (Rattus norvegicus, UniProt P31424). Briefly: Agonist activity at rat mGlu5 transfected in HEK293 cells by IP-one HTRF assay. The data set is classed as functional, cell-based. The essentials: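 HEK293 cells transiently electroporated with rat receptor plasmid plus the high-affinity Glu transporter EAAC1. Cells were grown in DMEM with 10% FBS and seeded on polyornithine-coated wells at 150 000 cells/well. Medium was switched to serum-free Glutamax DMEM ≥2 h before assay. At 24 h cells were washed in Krebs buffer and stimulated 30 min with agonist plus 50 mM LiCl. IP1 read by IP-One HTRF; ≥ duplicates.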

Data set [14] concerns the target Metabotropic glutamate receptor 6 (Rattus norvegicus, UniProt P35349). Kind of data set: Agonist activity at rat mGlu6 transfected in HEK293 cells co-transfected with chimeric Gqi9 incubated for 30 mins by IP-one HTRF assay. The data set is classed as functional, cell-based. Conditions: read-out: EC50. The essentials:
as §1

For data set [15], the target named is Metabotropic glutamate receptor 4 (Rattus norvegicus, UniProt P31423). Briefly: Agonist activity at rat mGlu4 transfected in HEK293 cells co-transfected with chimeric Gqi9 incubated for 30 mins by IP-one HTRF assay. The data set is classed as functional, cell-based. The note with it: read-out: EC50. The procedure, abridged:
as §1

The target of data set [16] is Metabotropic glutamate receptor 1 (Rattus norvegicus, UniProt P23385). Kind of data set: Agonist activity at rat mGlu1 transfected in HEK293 cells by IP-one HTRF assay. The data set is classed as functional, cell-based. The procedure, abridged: as §2
The target in data set [17] is T1, Metabotropic glutamate receptor 3. Briefly: Agonist activity at rat mGlu3 transfected in HEK293 cells assessed as inositol phosphate accumulation. It counts as functional, cell-based.
Data set [18] shares this target. Briefly: Agonist activity at SNAP tagged rat mGlu3 transfected HEK293 cells preincubated with antagonist LY-341495 followed by compound addition by TR-FRET assay. It counts as functional, cell-based.
Data set [19] in a line: Cmax in C57BL/6 mouse plasma at 100 mg/kg, po by LC-MS/MS analysis. The data set is classed as ADME, organism-based.
Data set [20] can be described thus: Cmax in C57BL/6 mouse brain at 100 mg/kg, po by LC-MS/MS analysis. It counts as ADME, organism-based.
For data set [21], the target named is T1, Metabotropic glutamate receptor 3. Kind of data set: Agonist activity at rat mGlu3. It counts as functional.
A short description of data set [22]: Cmax in CSF of C57BL/6 mouse at 100 mg/kg, po by LC-MS/MS analysis. The data set is classed as ADME, organism-based, Cerebrospinal fluid.
Data set [23] in a line: Half life in C57BL/6 mouse brain at 100 mg/kg, po by LC-MS/MS analysis. The data set is classed as ADME, organism-based.
Data set [24] in a line: Half life in C57BL/6 mouse plasma at 100 mg/kg, po by LC-MS/MS analysis. It counts as ADME, organism-based.

Sequence of Metabotropic glutamate receptor 5 (Rattus norvegicus) (P31424 21-1203 limits assumed): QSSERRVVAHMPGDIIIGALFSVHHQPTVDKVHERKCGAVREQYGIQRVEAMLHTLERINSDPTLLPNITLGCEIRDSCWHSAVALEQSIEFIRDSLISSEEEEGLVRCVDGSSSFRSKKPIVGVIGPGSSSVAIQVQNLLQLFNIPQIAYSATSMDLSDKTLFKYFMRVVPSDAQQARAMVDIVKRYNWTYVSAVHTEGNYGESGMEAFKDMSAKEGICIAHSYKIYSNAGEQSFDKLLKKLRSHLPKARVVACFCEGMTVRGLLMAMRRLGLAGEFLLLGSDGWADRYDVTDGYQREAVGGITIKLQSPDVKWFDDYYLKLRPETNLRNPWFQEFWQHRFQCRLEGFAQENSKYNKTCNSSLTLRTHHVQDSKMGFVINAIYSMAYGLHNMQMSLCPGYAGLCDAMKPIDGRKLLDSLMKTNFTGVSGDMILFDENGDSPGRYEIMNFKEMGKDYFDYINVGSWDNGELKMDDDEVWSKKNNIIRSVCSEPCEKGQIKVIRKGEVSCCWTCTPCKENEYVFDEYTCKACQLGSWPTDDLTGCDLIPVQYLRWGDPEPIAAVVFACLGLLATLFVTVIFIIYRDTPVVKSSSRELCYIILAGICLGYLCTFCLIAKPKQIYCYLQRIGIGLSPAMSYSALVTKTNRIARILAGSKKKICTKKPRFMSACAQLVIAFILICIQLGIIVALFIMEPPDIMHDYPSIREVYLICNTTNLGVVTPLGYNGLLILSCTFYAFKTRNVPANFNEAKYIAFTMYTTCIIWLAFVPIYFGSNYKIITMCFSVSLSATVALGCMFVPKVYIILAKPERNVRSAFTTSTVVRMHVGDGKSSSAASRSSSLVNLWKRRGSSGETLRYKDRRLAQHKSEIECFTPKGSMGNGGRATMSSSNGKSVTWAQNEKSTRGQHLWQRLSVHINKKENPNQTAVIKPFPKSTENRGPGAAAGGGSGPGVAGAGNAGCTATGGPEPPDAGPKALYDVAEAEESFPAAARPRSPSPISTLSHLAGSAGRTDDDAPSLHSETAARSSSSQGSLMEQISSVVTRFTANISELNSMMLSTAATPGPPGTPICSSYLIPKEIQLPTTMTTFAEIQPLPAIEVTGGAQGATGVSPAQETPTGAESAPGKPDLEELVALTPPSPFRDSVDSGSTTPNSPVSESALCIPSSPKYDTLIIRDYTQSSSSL
Sequence of Metabotropic glutamate receptor 4 (Rattus norvegicus) (P31423 whole entry): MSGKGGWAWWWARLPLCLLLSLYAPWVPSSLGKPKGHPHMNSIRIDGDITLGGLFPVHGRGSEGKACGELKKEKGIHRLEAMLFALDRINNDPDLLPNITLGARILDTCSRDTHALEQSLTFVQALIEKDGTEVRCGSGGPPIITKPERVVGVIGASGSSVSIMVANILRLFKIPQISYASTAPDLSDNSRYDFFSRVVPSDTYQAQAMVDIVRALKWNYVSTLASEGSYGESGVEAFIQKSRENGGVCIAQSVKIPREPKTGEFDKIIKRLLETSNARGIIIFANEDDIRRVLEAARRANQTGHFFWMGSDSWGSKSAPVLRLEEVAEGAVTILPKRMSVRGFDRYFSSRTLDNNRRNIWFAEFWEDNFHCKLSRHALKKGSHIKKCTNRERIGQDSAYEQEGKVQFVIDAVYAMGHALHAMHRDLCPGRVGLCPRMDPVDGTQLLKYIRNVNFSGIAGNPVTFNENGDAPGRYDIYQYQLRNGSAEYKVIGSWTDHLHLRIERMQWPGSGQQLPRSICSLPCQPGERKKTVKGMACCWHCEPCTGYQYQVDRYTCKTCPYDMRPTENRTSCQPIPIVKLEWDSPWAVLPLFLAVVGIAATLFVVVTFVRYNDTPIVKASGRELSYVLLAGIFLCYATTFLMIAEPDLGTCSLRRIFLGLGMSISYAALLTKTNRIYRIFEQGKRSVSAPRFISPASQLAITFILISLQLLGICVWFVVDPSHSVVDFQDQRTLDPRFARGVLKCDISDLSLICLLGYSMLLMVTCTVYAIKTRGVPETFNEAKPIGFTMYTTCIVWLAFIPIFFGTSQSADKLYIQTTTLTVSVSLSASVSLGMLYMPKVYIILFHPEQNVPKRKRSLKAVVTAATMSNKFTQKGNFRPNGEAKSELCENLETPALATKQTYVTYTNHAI
Sequence of Metabotropic glutamate receptor 1 (Rattus norvegicus) (P23385 19-1199 limits assumed): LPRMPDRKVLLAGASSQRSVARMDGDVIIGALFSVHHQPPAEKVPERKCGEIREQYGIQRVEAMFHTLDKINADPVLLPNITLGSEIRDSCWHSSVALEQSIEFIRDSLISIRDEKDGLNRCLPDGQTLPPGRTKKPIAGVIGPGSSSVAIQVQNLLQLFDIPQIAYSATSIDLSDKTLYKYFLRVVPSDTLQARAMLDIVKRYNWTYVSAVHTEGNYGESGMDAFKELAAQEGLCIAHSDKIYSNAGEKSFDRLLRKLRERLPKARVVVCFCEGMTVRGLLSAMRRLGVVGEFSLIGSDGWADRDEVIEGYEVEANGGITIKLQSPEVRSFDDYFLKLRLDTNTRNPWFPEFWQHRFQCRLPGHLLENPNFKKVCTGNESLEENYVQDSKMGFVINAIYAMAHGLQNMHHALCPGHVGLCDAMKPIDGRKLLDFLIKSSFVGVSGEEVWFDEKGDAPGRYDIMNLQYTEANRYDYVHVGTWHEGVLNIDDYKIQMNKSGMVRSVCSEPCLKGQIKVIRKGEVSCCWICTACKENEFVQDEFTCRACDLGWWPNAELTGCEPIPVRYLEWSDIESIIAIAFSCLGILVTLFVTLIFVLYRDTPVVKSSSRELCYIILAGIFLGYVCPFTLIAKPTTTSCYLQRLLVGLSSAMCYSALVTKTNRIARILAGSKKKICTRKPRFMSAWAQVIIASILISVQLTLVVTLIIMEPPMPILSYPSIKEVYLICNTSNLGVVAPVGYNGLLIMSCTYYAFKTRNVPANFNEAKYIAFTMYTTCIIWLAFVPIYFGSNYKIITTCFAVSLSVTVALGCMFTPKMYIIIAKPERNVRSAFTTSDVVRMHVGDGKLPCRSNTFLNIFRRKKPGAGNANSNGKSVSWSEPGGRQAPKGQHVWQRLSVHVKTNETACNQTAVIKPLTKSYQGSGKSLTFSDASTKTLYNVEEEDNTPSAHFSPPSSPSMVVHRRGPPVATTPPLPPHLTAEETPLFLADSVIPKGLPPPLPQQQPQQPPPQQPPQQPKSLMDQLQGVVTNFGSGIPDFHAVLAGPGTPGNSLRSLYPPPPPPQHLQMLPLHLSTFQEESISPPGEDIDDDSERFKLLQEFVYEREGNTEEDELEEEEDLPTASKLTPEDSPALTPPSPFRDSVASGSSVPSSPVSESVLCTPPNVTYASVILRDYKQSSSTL
Sequence of Metabotropic glutamate receptor 2 (Rattus norvegicus) (P31421 19-872 limits assumed): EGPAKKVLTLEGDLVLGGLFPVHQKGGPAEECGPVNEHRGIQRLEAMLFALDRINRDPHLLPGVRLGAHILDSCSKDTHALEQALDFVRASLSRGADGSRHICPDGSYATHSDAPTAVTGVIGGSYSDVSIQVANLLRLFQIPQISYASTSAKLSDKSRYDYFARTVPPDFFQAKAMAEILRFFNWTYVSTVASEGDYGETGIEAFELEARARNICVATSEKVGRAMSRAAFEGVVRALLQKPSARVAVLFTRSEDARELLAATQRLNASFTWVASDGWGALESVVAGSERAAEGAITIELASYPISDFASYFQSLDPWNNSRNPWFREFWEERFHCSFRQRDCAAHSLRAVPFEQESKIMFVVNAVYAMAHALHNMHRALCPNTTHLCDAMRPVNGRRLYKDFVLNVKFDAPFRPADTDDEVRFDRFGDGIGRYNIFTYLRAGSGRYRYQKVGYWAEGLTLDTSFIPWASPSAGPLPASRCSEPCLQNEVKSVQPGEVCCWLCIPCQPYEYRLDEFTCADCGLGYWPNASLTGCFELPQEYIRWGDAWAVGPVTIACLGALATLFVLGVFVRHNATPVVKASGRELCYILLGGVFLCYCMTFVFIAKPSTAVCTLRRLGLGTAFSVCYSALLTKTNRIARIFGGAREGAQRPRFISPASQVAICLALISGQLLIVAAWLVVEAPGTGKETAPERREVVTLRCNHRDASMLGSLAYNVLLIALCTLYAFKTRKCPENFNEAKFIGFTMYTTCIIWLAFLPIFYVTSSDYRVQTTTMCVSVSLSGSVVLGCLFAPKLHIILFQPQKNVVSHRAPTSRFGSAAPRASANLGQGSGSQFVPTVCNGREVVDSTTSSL
Sequence of Metabotropic glutamate receptor 8 (Rattus norvegicus) (P70579 whole entry): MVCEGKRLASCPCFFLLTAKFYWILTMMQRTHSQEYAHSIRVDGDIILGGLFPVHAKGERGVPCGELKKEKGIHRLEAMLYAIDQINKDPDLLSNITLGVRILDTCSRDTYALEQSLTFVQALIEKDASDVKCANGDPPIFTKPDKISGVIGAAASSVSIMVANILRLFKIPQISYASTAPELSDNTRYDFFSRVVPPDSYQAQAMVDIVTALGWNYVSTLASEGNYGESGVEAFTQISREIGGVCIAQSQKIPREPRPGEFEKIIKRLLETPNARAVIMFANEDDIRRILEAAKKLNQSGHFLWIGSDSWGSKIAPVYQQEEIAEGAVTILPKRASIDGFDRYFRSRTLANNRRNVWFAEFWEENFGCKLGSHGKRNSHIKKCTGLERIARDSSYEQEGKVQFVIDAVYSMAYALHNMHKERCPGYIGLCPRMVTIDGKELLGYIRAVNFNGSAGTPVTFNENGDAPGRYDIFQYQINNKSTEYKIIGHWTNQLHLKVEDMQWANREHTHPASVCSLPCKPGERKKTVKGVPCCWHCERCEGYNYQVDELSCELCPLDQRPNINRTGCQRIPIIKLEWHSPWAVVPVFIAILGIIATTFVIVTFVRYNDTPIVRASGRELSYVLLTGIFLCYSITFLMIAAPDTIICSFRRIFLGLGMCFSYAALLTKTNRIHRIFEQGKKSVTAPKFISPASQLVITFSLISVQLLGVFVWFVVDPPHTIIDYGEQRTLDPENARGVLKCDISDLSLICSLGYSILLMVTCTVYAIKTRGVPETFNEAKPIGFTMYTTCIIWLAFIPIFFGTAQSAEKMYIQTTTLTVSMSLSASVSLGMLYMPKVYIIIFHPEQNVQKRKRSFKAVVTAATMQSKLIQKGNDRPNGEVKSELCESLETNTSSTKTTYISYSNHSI
Sequence of Metabotropic glutamate receptor 4 (P31423 whole entry): as the sequence (P31423 whole entry) above

For `N[C@@]1(C(=O)O)CO[C@H]2[C@H](C(=O)O)[C@H]21` [LY-379268], the outcome in data set [1], in [2], in [3], in data set [4], in data set [6] and in [8] was inactive. Besides, the outcome in data set [9] and in [10] was inactive. For the same compound, the figures for the EC50 in [5] and in [7] were 10 nM and 1 nM, respectively.

As to `C[C@@]1(C(=O)O)C[C@H]1[C@H](N)C(=O)O`, the result in [1], in data set [2], in data set [3], in [4], in data set [6] and in data set [8] was inactive. Further, the result in [9] and in data set [10] was inactive. Further, the EC50 is > 30000 nM in data set [11]; > 30000 nM in data set [12]; 12000 nM in [13] (read-out: EC50); 2500 nM in [14]; 1880 nM in data set [5]; > 30000 nM in [15]. In data set [16], this compound displayed an EC50 of 5500 nM.

In the case of `N[C@H](C(=O)O)C1[C@@H](C(=O)O)[C@@H]1C(=O)O` (stereo partly drawn), in data set [17], the EC50 turned out to be 90 nM.

`N[C@@H](Cn1oc(=O)[nH]c1=O)C(=O)O` [QUISQUALATE]: the result in [1], in [2], in data set [3], in data set [4], in data set [6] and in data set [8] was inactive. Further, the result in [9] and in data set [10] was inactive. The EC50 in data set [13] (read-out: EC50) was 27 nM; in data set [13] (read-out: pEC50 (converted)) it was 40.7 nM.

With `N[C@@]1(C(=O)O)CC[C@H]2[C@H](C(=O)O)[C@H]21`, the EC50 in [18] was determined as 4800 nM; in data set [21], 27 nM. Moreover, the Cmax in data set [19] was determined as 2120 ng/mL; in data set [20] it was 76 ng/g; in data set [22], 14 ng/g. The half-life in data set [23] was 69 h; in data set [24], 6.8 h.
